Tests used:
[1] = molecular target: Vascular endothelial growth factor receptor 2 (Homo sapiens, UniProt P35968); assay: Inhibition of recombinant VEGFR2
In short: (§1)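 Purified recombinant kinase, 50 µL reaction. 1 µM [γ-33P]-ATP with substrate; compound added in 10% DMSO. Tested over several concentrations; IC50 in g/mL.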

[2] = molecular target: Platelet-derived growth factor receptor beta (Homo sapiens, UniProt P09619); assay: Inhibition of recombinant PDGFRbeta
[3] = molecular target: T1, Serine/threonine-protein kinase PLK4 (Homo sapiens, UniProt O00444); assay: Inhibition of recombinant SAK
T1 sequence (O00444 whole entry): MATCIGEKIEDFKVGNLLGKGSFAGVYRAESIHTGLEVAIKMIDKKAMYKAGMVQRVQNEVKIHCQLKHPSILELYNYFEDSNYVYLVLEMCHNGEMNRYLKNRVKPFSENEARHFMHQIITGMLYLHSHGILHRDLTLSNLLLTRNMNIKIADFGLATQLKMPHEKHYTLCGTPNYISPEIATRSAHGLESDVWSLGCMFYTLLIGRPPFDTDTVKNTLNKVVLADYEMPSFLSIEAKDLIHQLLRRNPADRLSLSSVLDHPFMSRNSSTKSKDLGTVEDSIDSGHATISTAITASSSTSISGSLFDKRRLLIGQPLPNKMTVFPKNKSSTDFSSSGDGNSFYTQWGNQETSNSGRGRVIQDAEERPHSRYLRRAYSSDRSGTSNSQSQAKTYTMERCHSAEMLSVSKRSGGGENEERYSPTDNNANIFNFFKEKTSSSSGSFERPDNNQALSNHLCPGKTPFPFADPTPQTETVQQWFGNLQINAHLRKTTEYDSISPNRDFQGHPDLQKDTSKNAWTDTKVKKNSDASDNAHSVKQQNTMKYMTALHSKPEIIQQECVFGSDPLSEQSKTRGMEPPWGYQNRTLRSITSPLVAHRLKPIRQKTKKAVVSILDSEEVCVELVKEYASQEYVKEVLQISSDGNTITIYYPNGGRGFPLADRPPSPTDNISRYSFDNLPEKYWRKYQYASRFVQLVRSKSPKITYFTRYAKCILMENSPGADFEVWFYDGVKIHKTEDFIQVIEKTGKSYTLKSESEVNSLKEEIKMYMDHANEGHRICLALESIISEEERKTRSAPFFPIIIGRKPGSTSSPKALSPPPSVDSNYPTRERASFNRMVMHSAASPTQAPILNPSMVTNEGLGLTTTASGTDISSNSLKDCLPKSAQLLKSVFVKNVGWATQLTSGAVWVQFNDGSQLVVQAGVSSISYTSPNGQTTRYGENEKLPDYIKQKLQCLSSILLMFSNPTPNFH

[4] = molecular target: T2, Receptor-type tyrosine-protein kinase FLT3 (Homo sapiens, UniProt P36888); assay: Inhibition of recombinant FLT3; in short: as §1
T2 sequence (P36888 whole entry): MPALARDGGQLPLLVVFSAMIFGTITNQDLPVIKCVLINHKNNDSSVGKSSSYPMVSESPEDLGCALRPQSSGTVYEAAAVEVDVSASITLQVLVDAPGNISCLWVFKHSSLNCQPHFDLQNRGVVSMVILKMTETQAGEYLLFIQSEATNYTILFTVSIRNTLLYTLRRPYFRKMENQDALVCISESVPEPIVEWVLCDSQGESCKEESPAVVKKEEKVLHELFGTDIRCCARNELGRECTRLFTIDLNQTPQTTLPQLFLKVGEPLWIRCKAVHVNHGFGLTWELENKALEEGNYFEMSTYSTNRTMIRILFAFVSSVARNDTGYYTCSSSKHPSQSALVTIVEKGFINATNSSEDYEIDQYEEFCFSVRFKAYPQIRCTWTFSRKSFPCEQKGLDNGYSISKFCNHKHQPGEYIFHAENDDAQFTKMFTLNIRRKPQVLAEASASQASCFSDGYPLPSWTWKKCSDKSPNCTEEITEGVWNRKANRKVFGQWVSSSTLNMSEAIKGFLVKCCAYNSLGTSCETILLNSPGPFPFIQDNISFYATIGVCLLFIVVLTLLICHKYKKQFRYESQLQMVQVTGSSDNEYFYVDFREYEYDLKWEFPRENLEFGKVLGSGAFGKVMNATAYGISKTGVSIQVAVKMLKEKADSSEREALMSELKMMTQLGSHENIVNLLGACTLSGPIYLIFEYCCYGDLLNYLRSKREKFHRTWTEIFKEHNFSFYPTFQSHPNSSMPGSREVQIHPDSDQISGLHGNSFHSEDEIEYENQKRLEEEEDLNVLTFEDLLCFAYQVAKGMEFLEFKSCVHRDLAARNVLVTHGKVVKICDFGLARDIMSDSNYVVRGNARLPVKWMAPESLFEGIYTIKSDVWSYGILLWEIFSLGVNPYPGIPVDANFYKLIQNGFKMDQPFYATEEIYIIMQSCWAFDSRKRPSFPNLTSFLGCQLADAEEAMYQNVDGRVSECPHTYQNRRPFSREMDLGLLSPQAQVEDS

[5] = molecular target: Casein kinase II subunit alpha (Homo sapiens, UniProt P68400); assay: Inhibition of recombinant CK2alpha1; in short: as §1
Sequence of Casein kinase II subunit alpha (P68400 whole entry): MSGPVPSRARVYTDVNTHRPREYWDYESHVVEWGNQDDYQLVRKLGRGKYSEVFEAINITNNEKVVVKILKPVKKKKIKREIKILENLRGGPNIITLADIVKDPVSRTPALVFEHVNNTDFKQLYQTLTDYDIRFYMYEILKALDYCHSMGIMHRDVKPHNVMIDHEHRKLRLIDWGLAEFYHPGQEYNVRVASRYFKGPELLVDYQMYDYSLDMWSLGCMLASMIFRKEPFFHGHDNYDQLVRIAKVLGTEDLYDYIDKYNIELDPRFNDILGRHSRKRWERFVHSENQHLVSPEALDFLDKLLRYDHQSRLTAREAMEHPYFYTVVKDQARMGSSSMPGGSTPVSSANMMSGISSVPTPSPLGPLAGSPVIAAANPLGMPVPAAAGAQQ

Insulin receptor = Insulin receptor (Homo sapiens, UniProt P06213); assay: Inhibition of recombinant INSR
Sequence of Insulin receptor (P06213 28-758 limits assumed): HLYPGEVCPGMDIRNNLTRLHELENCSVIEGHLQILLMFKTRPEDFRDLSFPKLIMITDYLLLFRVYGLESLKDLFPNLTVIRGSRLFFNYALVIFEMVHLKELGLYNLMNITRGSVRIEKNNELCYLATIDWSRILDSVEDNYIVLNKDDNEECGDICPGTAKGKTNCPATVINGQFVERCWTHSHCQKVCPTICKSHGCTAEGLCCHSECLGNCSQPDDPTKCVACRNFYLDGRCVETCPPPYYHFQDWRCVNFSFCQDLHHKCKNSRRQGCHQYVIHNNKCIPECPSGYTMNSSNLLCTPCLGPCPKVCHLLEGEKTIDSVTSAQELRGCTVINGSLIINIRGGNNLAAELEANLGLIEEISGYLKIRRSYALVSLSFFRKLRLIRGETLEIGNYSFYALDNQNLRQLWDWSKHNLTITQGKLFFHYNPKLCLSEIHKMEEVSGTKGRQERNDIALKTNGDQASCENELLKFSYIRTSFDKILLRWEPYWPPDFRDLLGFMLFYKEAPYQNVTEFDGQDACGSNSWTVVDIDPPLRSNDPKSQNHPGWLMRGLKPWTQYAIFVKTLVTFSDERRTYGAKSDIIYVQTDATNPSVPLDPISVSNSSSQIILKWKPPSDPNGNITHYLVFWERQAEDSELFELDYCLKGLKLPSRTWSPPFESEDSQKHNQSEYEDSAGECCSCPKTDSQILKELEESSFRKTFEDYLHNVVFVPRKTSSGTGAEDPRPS
Sequence of Insulin receptor (P06213 763-1382 limits assumed): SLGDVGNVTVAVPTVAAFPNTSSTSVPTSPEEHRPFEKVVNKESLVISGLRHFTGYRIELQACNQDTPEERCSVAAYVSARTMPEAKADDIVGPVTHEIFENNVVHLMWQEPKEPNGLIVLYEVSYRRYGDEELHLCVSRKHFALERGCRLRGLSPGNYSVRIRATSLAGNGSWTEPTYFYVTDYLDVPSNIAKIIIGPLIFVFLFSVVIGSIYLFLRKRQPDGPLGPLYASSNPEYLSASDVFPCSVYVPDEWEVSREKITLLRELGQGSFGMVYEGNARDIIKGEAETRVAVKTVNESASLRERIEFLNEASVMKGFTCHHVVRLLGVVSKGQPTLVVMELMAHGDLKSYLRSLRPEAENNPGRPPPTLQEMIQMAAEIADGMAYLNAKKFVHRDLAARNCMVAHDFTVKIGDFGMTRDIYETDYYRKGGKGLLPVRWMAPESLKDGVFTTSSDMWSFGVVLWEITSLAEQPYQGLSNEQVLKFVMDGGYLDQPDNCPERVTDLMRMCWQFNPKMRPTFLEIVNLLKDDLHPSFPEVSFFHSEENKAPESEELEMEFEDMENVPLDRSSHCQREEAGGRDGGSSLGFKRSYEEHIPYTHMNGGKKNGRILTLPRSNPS

Sequence of Vascular endothelial growth factor receptor 2 (P35968 whole entry): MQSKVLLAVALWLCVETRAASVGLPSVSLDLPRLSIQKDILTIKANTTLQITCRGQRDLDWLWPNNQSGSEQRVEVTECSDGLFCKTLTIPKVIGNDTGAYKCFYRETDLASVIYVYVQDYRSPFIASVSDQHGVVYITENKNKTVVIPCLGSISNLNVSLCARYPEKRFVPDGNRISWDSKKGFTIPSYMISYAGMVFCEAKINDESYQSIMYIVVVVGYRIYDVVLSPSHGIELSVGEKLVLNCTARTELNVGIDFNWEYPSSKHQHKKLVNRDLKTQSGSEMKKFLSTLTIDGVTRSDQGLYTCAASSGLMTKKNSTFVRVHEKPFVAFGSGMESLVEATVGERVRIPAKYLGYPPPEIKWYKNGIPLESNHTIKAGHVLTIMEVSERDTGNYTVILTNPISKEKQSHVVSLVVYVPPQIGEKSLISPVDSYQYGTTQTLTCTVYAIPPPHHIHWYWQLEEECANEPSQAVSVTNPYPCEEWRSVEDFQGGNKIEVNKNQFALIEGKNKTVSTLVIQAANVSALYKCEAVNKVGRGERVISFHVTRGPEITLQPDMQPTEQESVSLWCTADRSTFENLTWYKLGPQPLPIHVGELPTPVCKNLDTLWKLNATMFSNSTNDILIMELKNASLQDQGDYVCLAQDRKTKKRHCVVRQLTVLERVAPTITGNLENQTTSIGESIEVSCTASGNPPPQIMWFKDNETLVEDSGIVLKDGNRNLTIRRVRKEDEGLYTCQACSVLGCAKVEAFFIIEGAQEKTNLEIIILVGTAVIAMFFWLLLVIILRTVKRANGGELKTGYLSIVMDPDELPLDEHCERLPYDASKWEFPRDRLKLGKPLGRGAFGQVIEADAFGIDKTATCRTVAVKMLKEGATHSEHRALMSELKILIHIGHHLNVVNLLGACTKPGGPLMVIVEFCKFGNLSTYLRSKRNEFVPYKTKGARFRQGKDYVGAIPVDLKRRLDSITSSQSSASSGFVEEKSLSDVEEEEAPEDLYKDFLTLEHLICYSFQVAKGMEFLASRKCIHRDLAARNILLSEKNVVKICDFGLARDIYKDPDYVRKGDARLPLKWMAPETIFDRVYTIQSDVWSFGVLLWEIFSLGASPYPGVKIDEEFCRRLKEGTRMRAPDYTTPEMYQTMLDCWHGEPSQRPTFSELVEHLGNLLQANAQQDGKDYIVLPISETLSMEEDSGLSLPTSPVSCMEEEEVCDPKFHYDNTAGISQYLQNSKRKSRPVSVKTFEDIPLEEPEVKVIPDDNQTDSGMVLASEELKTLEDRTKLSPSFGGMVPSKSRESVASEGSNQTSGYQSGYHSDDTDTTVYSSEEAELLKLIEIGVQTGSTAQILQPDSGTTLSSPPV
Sequence of Platelet-derived growth factor receptor beta (P09619 whole entry): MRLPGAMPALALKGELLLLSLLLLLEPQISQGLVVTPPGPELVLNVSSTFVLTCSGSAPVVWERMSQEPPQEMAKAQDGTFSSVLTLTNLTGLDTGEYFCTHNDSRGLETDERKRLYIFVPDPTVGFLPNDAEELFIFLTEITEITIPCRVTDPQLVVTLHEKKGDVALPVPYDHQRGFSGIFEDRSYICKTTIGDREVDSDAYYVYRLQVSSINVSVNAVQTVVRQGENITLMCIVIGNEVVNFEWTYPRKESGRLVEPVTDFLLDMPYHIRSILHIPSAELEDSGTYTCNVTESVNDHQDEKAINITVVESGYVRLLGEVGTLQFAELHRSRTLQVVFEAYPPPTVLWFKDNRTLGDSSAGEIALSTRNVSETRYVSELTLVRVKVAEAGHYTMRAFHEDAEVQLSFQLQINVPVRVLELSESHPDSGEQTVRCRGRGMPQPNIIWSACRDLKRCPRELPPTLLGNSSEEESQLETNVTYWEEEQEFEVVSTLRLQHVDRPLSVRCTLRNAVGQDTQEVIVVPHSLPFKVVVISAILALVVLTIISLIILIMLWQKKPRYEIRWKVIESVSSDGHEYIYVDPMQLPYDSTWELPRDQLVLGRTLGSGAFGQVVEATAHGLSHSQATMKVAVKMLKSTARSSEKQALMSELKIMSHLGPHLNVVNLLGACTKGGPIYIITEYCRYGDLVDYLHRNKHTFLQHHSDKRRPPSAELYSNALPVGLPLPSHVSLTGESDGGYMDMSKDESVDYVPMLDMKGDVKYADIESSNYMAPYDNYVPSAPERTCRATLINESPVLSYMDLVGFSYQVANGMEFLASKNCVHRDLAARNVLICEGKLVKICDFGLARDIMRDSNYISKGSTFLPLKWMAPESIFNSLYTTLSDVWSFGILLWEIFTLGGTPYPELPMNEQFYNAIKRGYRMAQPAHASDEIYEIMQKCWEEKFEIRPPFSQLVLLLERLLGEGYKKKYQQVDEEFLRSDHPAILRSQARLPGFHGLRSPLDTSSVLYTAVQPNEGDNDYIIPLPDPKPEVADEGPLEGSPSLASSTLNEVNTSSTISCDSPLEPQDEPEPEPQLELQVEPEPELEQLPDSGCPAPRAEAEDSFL

SMILES	IC50 [1]	IC50 [2]	IC50 [3]	IC50 [4]	IC50 [5]	IC50 (Insulin receptor)
COc1cc(O)c2c(c1)-c1cc(O)c(O)cc1COC2=O [Alterlactone]	> 34.6 µM	> 34.6 µM	> 34.6 µM	> 34.6 µM	> 34.6 µM	> 34.6 µM
COc1cc(O)c2c(c1)C1(OC2=O)C(=O)C(=O)CC1C (stereo not given) [TALAROFLAVONE]	> 36.2 µM	–	> 36.2 µM	> 36.2 µM	> 36.2 µM	–

Source: BindingDB's records for doi:10.1021/np070447m (2008)
